ChEMBL document CHEMBL1154860, “Synthesis and investigation of inhibition effect of fluorinated sulfonamide derivatives on carbonic anhydrase” (Eur J Med Chem, 2010)
Calls of active or inactive are those of the source. The calls are words filed in the database; no cut-off is given here.

Tests used:
[1] = Cytotoxicity in sheep RBC assessed as hemolysis at 31.25 uM after 20 mins; assay type: cell-based, Ovis aries; settings: erythrocyte
Outline: (§1)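 Sheep erythrocytes were washed three times in PBS pH 7.4 just before the assay and used at a final 5% cell concentration in the same buffer. After incubation with compound, samples were centrifuged and supernatant absorbance was read at 405 nm. The 0% and 100% hemolysis references were erythrocyte stock in PBS and in distilled water, processed identically.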

[2] = Inhibition of bovine carbonic anhydrase assessed as conversion of 4-nitrophenyl acetate to 4-nitrophnolate after 5 mins; design: species or system Bos taurus
Outline: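 Bovine CA at 2.9 × 10^-6 M (concentration set from A280) measured by initial rate of 4-nitrophenyl acetate hydrolysis, substrate in acetone/water over a range of concentrations. 4-Nitrophenolate formation followed at 348 nm, pH 8, with non-enzymatic hydrolysis subtracted. Inhibitors dissolved in distilled–deionized water. Triplicates at each substrate and inhibitor concentration; IC50 is the mean of 3 assays.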

[3] = species on record: Bos taurus; assay: Inhibition of bovine carbonic anhydrase assessed as conversion of 4-nitrophenyl acetate to 4-nitrophnolate at 0.27 to 2.07 uM after 5 mins
Outline: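 Native bovine CA, concentration set from A280 (2.9 × 10^-6 M). Initial rate of 4-nitrophenyl acetate hydrolysis followed at 348 nm at pH 8. Substrate was 1.04 × 10^-3 to 1.875 × 10^-4 M, prepared in acetone/water, and inhibitors were dissolved in water. Non-enzymatic hydrolysis was subtracted, each point was run in triplicate, and values are means of 3 assays.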

[4] = Cytotoxicity in sheep RBC assessed as hemolysis at 62.5 uM after 20 mins; assay type: cell-based, Ovis aries; settings: erythrocyte; outline: as §1
[5] = Cytotoxicity in sheep RBC assessed as hemolysis at 1000 uM after 20 mins; assay type: cell-based, Ovis aries; settings: erythrocyte; outline: as §1
[6] = biological target: Carbonic anhydrase 2 (Homo sapiens, UniProt P00918); assay: Inhibition of human carbonic anhydrase 2 assessed as conversion of 4-nitrophenyl acetate to 4-nitrophnolate after 5 mins
[7] = Cytotoxicity in sheep RBC assessed as hemolysis at 0.125 to 1000 uM after 20 mins; assay type: cell-based, Ovis aries; settings: erythrocyte; outline: as §1

Structure (SMILES)	IC50 [2] [nM]	other results
[NH-]S(=O)(=O)C(F)(F)C(F)(F)C(F)(F)C(F)(F)C(F)(F)C(F)(F)C(F)(F)C(F)(F)F.[Na+] [SODIUM PERFLUOROOCTANESULFONAMIDE]	1790	Activity [1]: Toxic
NS(=O)(=O)C(F)(F)C(F)(F)C(F)(F)C(F)(F)F	1490	
NS(=O)(=O)CCC(F)(F)C(F)(F)C(F)(F)C(F)(F)C(F)(F)C(F)(F)C(F)(F)C(F)(F)F	1660	
NS(=O)(=O)C(F)(F)C(F)(F)C(F)(F)C(F)(F)S(N)(=O)=O	1740	
NS(=O)(=O)C(F)(F)C(F)(F)C(F)(F)C(F)(F)F [SODIUM PERFLUOROBUTANESULFONAMIDE]	1670	
CCCCCCCCS(N)(=O)=O		inhibition [3]: inactive
NS(=O)(=O)C(F)(F)C(F)(F)C(F)(F)C(F)(F)C(F)(F)C(F)(F)C(F)(F)C(F)(F)F	1580	Activity [4]: Toxic
NS(=O)(=O)CCC(F)(F)C(F)(F)C(F)(F)C(F)(F)F	2090	
CCCCCCS(N)(=O)=O		inhibition [3]: inactive
[NH-]S(=O)(=O)C(F)(F)C(F)(F)C(F)(F)C(F)(F)C(F)(F)C(F)(F)F.[Na+] [SODIUM PERFLUOROHEXANESULFONAMIDE]	1380	Activity [5]: Non-toxic; IC50 [6]: 122 nM
NS(=O)(=O)C(F)(F)C(F)(F)C(F)(F)C(F)(F)C(F)(F)C(F)(F)F	1470	Activity [7]: Non-toxic; Activity [5]: Non-toxic

Second part, led by results:

IC50 [2] [nM]	Structure (SMILES)	other results
1500	NS(=O)(=O)C(F)(F)F [TRIFLUOROMETHANESULFONAMIDE]	
1720	NS(=O)(=O)C(F)(F)C(F)(F)C(F)(F)C(F)(F)C(F)(F)C(F)(F)C(F)(F)F	
1900	NS(=O)(=O)CCC(F)(F)C(F)(F)C(F)(F)C(F)(F)C(F)(F)C(F)(F)F	
1350	CC(=O)Nc1nnc(S(N)(=O)=O)s1 [ACETAZOLAMIDE]	
